Published values from different studies.
Lines come from different studies, so protocols differ.
HTR2B: 5-hydroxytryptamine receptor 2B (HTR2B, Homo sapiens, UniProt P41595)
HTR2C: 5-hydroxytryptamine receptor 2C (HTR2C, Homo sapiens, UniProt P28335)

CC(C)CC(=O)OC[C@H]1O[C@@](C#N)(c2ccc3c(N)ncnn23)[C@H](O)[C@@H]1O
inhibition (HTR2B; cell-free assay; 20 µM): 10%

COc1cc2c3c(c1OC)-c1c(OC)ccc(O)c1CC3N(C)CC2 (stereo not drawn)
inhibition (HTR2B; ligand displacement, radioligand; 10 µM): 86%

[2H]c1c([2H])c([C@]2([2H])CCCN2C(=O)C(C)(C)Oc2ccc3cn[nH]c3c2)c([2H])c([2H])c1C([2H])([2H])[2H]
remaining binding (Serine/threonine-protein kinase DCLK3 (DCLK3, Homo sapiens, UniProt Q9C098); binding, competition with immobilised ligand; 1 µM): 86%

COc1cc2c(cc1OC)-c1c(OC)c(OC)cc3c1[C@H](C2)N(C)CC3
inhibition (HTR2B; ligand displacement, radioligand; 10 µM): 92%

Nc1ncnc2c1ncn2[C@@H]1O[C@H](C[C@@H](N)CC[C@H](N)C(=O)O)[C@@H](O)[C@H]1O
inhibition (mRNA cap guanine-N(7) methyltransferase (RNMT, Homo sapiens, UniProt O43148); enzyme activity, inhibitor; 12.21 nM): 13.7%

CCOC(=O)Cc1c2c3c(cc(OC)c(OC)c3c3cc(OC)c(OC)cc13)CCN2C
inhibition (HTR2C; ligand displacement, radioligand; 10 µM): 6%

COc1cc(C(F)(F)F)c(OC)cc1C1CCCNC1 (stereo not drawn)
Emax (HTR2C; calcium signal, agonist): 31%

CN1CCC[C@H]1c1cccnc1
inhibition (HTR2B; ligand displacement; 50 µM): -8.78%

CC[C@H](C)[C@H](NC(=O)[C@H](CO)NC(=O)[C@H](Cc1ccc(O)cc1)NC(=O)[C@H](CC(=O)O)NC(=O)[C@H](CO)NC(=O)[C@@H](NC(=O)[C@H](Cc1ccccc1)NC(=O)[C@@H](NC(=O)CNC(=O)[C@H](CCC(=O)O)NC(=O)CCNC(=O)C1(c2ccc(Cl)cc2)CCOCC1)[C@@H](C)O)[C@@H](C)CC)C(=O)N[C@@H](C)C(=O)N[C@@H](CCSC)C(=O)N[C@@H](CC(=O)O)C(=O)N[C@@H](CCCCN)C(=O)N[C@H](C(=O)N[C@@H](Cc1c[nH]cn1)C(=O)N[C@@H](CCC(N)=O)C(=O)N[C@@H](CCC(N)=O)C(=O)N[C@@H](CC(=O)O)C(=O)N[C@@H](Cc1ccccc1)C(=O)N[C@H](C(=O)N[C@@H](CC(N)=O)C(=O)N[C@@H](Cc1c[nH]c2ccccc12)C(=O)N[C@@H](CC(C)C)C(=O)N[C@@H](CC(C)C)C(=O)N[C@@H](C)C(=O)N[C@@H](CCC(N)=O)C(=O)NCC(=O)N1CCC[C@H]1C(=O)N[C@@H](CO)C(=O)N[C@@H](CO)C(=O)NCC(=O)N[C@@H](C)C(=O)N1CCC[C@H]1C(=O)N1CCC[C@H]1C(=O)N1CCC[C@H]1C(=O)N[C@@H](CO)C(=O)N[C@@H](CCCCN)C(N)=O)C(C)C)[C@@H](C)CC
Emax (Glucagon receptor (Mus musculus, UniProt Q61606); cAMP, agonist): < 20%

COc1cc2c3c(c1OC)-c1c(cccc1OC)CC3N(C)CC2 (racemic)
inhibition (HTR2C; ligand displacement, radioligand; 10 µM): 51%

c1cncc([C@@H]2CCCN2)c1
inhibition (Neuronal acetylcholine receptor; alpha3/beta4 (Rattus norvegicus, UniProt P04757+P12392); ligand displacement, radioligand; 50 µM): 69.1%

CCCC(NCCc1cc(OC)c(C#N)cc1OC)c1ccccc1O (stereo not drawn)
Emax (HTR2C; calcium signal, agonist): 56%
